# HCV core dimer: inhibitors of HCV core protein dimerization, primary screen, biochemical, TR-FRET, high-throughput; 300,000 tested, 0.33% active; TR-FRET GST/Flag-core106 dimerization, 1536-well; inhibition, % at 5 µM;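 active means inhibition above the mean of all tested compounds plus 3 SD, set per screening campaign, cut at about 45% in these data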
#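 Assay system: tagged HCV core106 pair (GST and Flag); medium: KF-containing HEPES buffer, pH 7.45, DTT, CHAPS, BSA; also added: Eu donor and XL665 acceptor anti-tag antibodies; dosing: 5 µM single dose; timing: compound-protein-antibody incubation 4 h at 22.5 °C; signal: TR-FRET 671 and 617 nm emission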
# eIF4H FP inh: human eIF4H binding inhibitors, primary screen, translation initiation inhibitor project, biochemical, uHTS, fluorescence polarization | inhibition, % at 35 µM | eIF4H fluorescence polarization binding assay | 290,000 tested, 0.94% active | Eukaryotic translation initiation factor 4H (Homo sapiens), Q15056 | AID 2012, 2009;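 further: calls also rest on retests at 20 µM and on dose response follow-up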
# PABP FP inh: PABP poly(A) RNA binding inhibitors, primary screen, biochemical, fluorescence polarization, uHTS; Polyadenylate-binding protein 1 (Homo sapiens), P11940; calls only at 35 µM; 290,000 tested, 1% active; AID 2014, 2009;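 further: calls also rest on retests at 20 µM and on dose response follow-up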
# SUMO HTRF inh: inhibitors of in vitro SUMOylation cascade, primary screen, biochemical, HTRF, uHTS | SUMO-conjugating enzyme UBC9 (Homo sapiens), P63279 | HTRF SUMOylation assay, SAE1/SAE2 + UBC9 | AID 2006, 2009 | inhibition, % at 35 µM | 290,000 tested, 0.36% active; in the data active means inhibition above about 50%, passing the limit was not always enough; inconclusive means no clear call, values can overlap the other calls
# Target sequence (P63279 whole entry, looked up): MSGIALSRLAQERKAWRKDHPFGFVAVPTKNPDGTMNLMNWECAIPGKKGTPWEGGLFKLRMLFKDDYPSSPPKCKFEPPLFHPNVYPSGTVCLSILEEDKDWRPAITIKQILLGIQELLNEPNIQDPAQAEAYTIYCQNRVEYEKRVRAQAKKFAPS
# PABP1 MLLE inh: inhibitors of PABP1 MLLE–PAM2 peptide binding, primary screen, biochemical, fluorescence polarization, FITC-PAM2, GST-MLLE | inhibition, % at 20 µM | Polyadenylate-binding protein 1 (Homo sapiens), P11940 | 360,000 tested, 0.36% active; in the data active means inhibition above about 35%, passing the limit was not always enough;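 further: plate controls were DMSO wells with GST-MLLE for no effect and wells lacking GST-MLLE protein for full effect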
# eIF4E-4G inh: eIF4E–eIF4G protein interaction inhibitors, primary screen, biochemical, uHTS, TR-FRET, eIF4GI fragment | Eukaryotic translation initiation factor 4E (Mus musculus) + Eukaryotic translation … | TR-FRET eIF4E-eIF4GI(517-606) binding, 2 h | inhibition, % at 21.7 µM | 220,000 tested, 0.37% active | AID 782, 2007;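 active means inhibition above about 30%, limit read from the data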;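 further: 0% = full FRET control wells and 100% = background wells lacking eIF4GI fragment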
# Numbers without * were called inactive; i = inactive; u = inconclusive; x = no result given; + = active, no number; [ ] = remark or other dose. Compounds with a hit are over-represented: about 1.8% of the library has one in this group of screens. Unless noted, how the calls were made is not given here.
SMILES,HCV core dimer,eIF4H FP inh,PABP FP inh,SUMO HTRF inh,PABP1 MLLE inh,eIF4E-4G inh
CC1(C)S[C@@H]2[C@H](NC(=O)COc3ccccc3)C(=O)N2C1C(=O)OCc1cc2ccccc2n1S(=O)(=O)c1ccccc1 (stereo partly drawn),66*,18,i,16,x,x
NC(=O)COC(=O)c1cccc2c1-c1ccccc1C2=O,-1,u,+,10,13,-3
O=C(O)c1ccc(Cn2cnc3scc(-c4ccccc4)c3c2=O)cc1,1,-5,i,28,-10,-1
C[C@H]1CN([C@@H](C)CO)S(=O)(=O)c2ccc(Br)cc2O[C@H]1CN(C)C(=O)CCN1CCCCC1,x,x,x,x,-13,x
CC(C)CCNC(=O)C1CCC(CNS(=O)(=O)c2ccc(Cl)cc2)CC1 (stereo not drawn),x,-7,i,-4,-3,x
Oc1ccc(/C=N/N=C(c2ccccc2)c2ccccc2)c(O)c1O,3,85*,+,29,6,33*[fluorescence artefact?]
COCCN1C=C2C(=O)C(C)(OC(=O)c3cccs3)C(=O)C=C2C=C1CCCC(=O)OC (stereo not drawn),-2,64,i,2,21,-2
CCc1nn(CC(=O)NC(C)CCc2ccccc2)c(=O)c2cc3cc(F)ccc3n12 (stereo not drawn),15,9,i,51*,-5,x
COc1ccc(-c2cc(C)no2)cc1S(=O)(=O)N(C)c1ccc(C)cc1,5,-6,i,-16,7,x
C/C=C(/C)C(=O)Nc1cccc(C2=NOC3(C2)C[C@H](C(N)=O)N(C(=O)c2ccccc2)C3)c1 (stereo partly drawn),-10,0,i,15,-2,0
CCCCn1c(NC(=S)Nc2ccccc2)nc2ccccc21,18,8,i,-72,40*,-5
COc1ccc(NC(=O)C2CCCN2C(=O)Oc2ccccc2)cc1 (stereo not drawn),-4,-3,i,2,-12,3
CCc1ccc(NC(=O)c2cc(S(=O)(=O)N3CCc4ccccc43)cn2C)cc1,21,-11,i,-10,-13,x
O=C(C[C@H]1C[C@H](C(=O)N2CCCCC2)[C@@]2(CCc3ccccc3)c3[nH]c4ccc(Cl)cc4c3CCN2C1=O)NCc1cccc(C(F)(F)F)c1,x,x,x,x,3,x
O=S(=O)(NC(=S)c1ccccc1)c1ccc(Cl)cc1,6,-4,i,14,23,x
C=CCn1c(COc2ccc(OC)cc2)nnc1SCn1nnc2ccccc2c1=O,1,+,+,-5,-40,-2
O=C(C1CC1)N1N=C(c2ccncc2)CC1(O)C(F)(F)F (stereo not drawn),3,-11,i,13,4,2
C=CCSC1=N/C(=C\C=C\c2ccco2)C(=O)S1,65*,96*,+,43,3,8
COc1ccccc1CP(=O)(c1ccccc1)c1ccccc1,-5,+,i,-7,11,3
CC1CCCCC1NC(=O)c1cc2c(=O)n3ccccc3nc2n1C (stereo not drawn),5,-16,i,58*,9,x
COc1ccc(-n2c(-c3cccc(OC)c3)nc(=S)c3c2CCCC3)cc1,66*,-3,i,-4,29,-1
CSCCC(NC(=O)c1ccco1)C(=O)Nc1ccc(C)cn1 (stereo not drawn),0,x,x,x,0,x
N#Cc1cc(C(=O)c2cc(Br)ccc2O)cn(C2CC2)c1=O,9,4,i,-3,-27,8
Oc1ccc(Cl)cc1CNc1cccc2cccnc12,5,13,i,66*,-8,x
C[n+]1ccc(C(=O)Nc2ccccc2Cl)cc1,-3,10,+,17,-109,x
SMILES,HCV core dimer,eIF4H FP inh,PABP FP inh,SUMO HTRF inh,PABP1 MLLE inh,eIF4E-4G inh
CC(=O)Nc1cccc(NC(=O)Nc2ccc(C)c(Cl)c2)c1,-8,-8,i,-9,-11,2
COc1ccccc1OCc1nnc(SCC(=O)Nc2nnc(C3CC3)s2)n1C,1,-2,i,11,-19,x
CC(C)C(=O)N1CCCC1(C)C(=O)Nc1ccc(F)cc1 (stereo not drawn),x,x,x,x,-2,x
CSCC[C@H](N)C(=O)N1CCC(C(=O)N[C@H](C(=O)NCc2ccccc2F)C(C)C)CC1,2,1,i,6,7,x
Cc1c(NC(=S)NC(=O)C(C)(C)C)cccc1[N+](=O)[O-],-5,+,+,-9,34,0
Cc1oc2c(cc(NS(=O)(=O)c3ccc(C(C)C)cc3)c3ccccc32)c1C(=O)O,22,66*,+,20,126,x
O=c1[nH]c2cc3c(cc2cc1C(c1nnnn1Cc1ccccc1)N1CCN2CCCC2C1)OCCO3 (stereo not drawn),19,-10,i,9,-21,-5
C=CCSc1nc2sc3c(c2c(=O)[nH]1)CC(C)(CC)OC3 (stereo not drawn),2,1,i,5,-13,x
O=C(Nc1nc(-c2ccccc2)cs1)C1CCCN(S(=O)(=O)c2cccc([N+](=O)[O-])c2)C1 (stereo not drawn),46*,3,i,5,-11,-5
Cc1cccc(NC(=O)C2CCCN(S(=O)(=O)c3cccs3)C2)c1C (stereo not drawn),3,0,i,9,-12,x
CC(=O)Nc1ccc(NC(=O)C(C)OC(=O)CCCOc2ccc(Cl)cc2C)cc1 (stereo not drawn),4,x,x,x,4,x
COc1ccc(CNC(=O)c2cncc(Br)c2)cc1,0,4,i,8,-2,x
O=C(OCc1cc(=O)n2c(n1)sc1ccccc12)c1ccc(O)cc1O,42,84,i,24,-25,33*
COCCNC(=O)COc1ccc(C)cc1C(=O)c1cc(C#N)c(=O)n(C2CC2)c1,-1,+,+,12,-13,5
O=C1CC(=O)NC(SCC(=O)Nc2ccccc2[N+](=O)[O-])=N1,9,78*,+,16,10,x
Cc1ccc(S(=O)(=O)c2cc3c(=O)n4ccccc4nc3n(CC3CCCO3)c2=N)cc1C (stereo not drawn),-3,u,i,40,-7,3
COc1ccc2oc(C(=O)Nc3nc(-c4ccccn4)cs3)c(C)c2c1,56*,x,x,x,-29,x
CCC(C)Nc1nnnc2c1sc1nc3c(cc12)COC(C)(C)C3 (stereo not drawn),0,85*,i,11,-5,1
COCCN1CN(S(=O)(=O)c2ccc(Cl)cc2)c2nc3ccccc3nc21,5,-1,i,22,9,-3
CCc1ccc(OCC(=O)Nc2cccc3c2CCCC3)cc1,4,u,+,-17,4,0
CC(C)(C)c1ccc(/C=C2\Oc3cc(O)ccc3C2=O)cc1,0,-2,i,8,-51,x
COC(=O)C(Cc1ccccc1)NC(=S)NC(=O)c1ccccc1 (stereo not drawn),3,-6,i,1,11,-1
CCN(CCC(=O)Nc1cc([N+](=O)[O-])ccc1OC)Cc1ccccc1,0,-4,i,69*,5,-2

# Bioassay records (PubChem BioAssay)
